ChEMBL document CHEMBL4680305, “Synthesis and biological evaluation of all possible inosine-mixed cyclic dinucleotides that activate different hSTING variants” (Bioorg Med Chem, 2021)
Activity calls are given as the source filed them. No cut-off for these calls is given here.

Molecular target: Stimulator of interferon genes protein (Homo sapiens, UniProt Q86WV6)
Assay: Binding affinity to wild-type human STING-CTD (139-379) expressed in Escherichia coli BL21(D Escherichia ) cells by isothermal titration calorimetry
Conditions: not given

Chain of Stimulator of interferon genes protein (Q86WV6 whole entry): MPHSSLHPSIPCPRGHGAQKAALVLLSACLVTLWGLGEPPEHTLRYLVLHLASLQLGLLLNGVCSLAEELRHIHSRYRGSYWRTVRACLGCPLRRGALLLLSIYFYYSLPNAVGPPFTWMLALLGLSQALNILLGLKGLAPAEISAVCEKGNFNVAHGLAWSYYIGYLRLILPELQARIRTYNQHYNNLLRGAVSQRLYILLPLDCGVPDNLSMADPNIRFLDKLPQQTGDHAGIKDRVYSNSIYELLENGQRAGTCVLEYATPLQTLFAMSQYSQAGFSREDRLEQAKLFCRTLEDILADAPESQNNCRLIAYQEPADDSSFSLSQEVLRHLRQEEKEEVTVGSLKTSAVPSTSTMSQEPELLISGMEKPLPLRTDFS

| Compound | Kd |
| --- | --- |
| O=c1[nH]cnc2c1ncn2[C@@H]1O[C@@H]2COP(=O)(O)O[C@H]3[C@@H](O)[C@H](n4cnc5c(=O)[nH]cnc54)O[C@@H]3COP(=O)(O)O[C@H]2[C@H]1O | 19.5 µM |

Test system: HEK293T
Assay: Activation of human STING R232H mutant expressed in HEK293T cells assessed as increase IFN-beta activity at 5 uM […] by dual-luciferase reporter gene assay
Type: cell-based
Conditions: filed as activator
Procedure, shortened: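 HEK293T cells were co-transfected using polyjet with pcDNA3.1-hSTING R232H (50 ng), pGL3-IFNβ firefly reporter (400 ng) and pGL4.74-Rluc-TK (50 ng). After 24 h, cells were stimulated with 5 µM CDN for 30 min in digitonin buffer (10 µg/mL digitonin, 1 mM ATP, 0.1 mM GTP, HEPES/KCl/MgCl2), then put back in normal medium. Lysates were taken 12 h later for dual-luciferase readout; mean ± s.e.m., n = 5.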

| Compound | Activity |
| --- | --- |
| O=c1ccn([C@@H]2O[C@@H]3COP(=O)(O)O[C@@H]4[C@H](O)[C@@H](COP(=O)(O)O[C@@H]2[C@@H]3O)O[C@H]4n2cnc3c(=O)[nH]cnc32)c(=O)[nH]1 | Active |
| Nc1ncnc2c1ncn2[C@@H]1O[C@@H]2COP(=O)(O)O[C@@H]3[C@H](O)[C@@H](COP(=O)(O)O[C@H]2[C@H]1O)O[C@H]3n1cnc2c(=O)[nH]cnc21 | Active |
| Nc1ncnc2c1ncn2[C@@H]1O[C@@H]2COP(=O)(O)O[C@@H]3[C@H](O)[C@@H](COP(=O)(O)O[C@@H]1[C@@H]2O)O[C@H]3n1cnc2c(O)ncnc21 | Active |
| Nc1ccn([C@@H]2O[C@@H]3COP(=O)(O)O[C@H]4[C@@H](O)[C@H](n5cnc6c(=O)[nH]cnc65)O[C@@H]4COP(=O)(O)O[C@@H]2[C@@H]3O)c(=O)n1 | Active |
| Nc1nc2c(ncn2[C@@H]2O[C@@H]3COP(=O)(O)O[C@@H]4[C@H](O)[C@@H](COP(=O)(O)O[C@@H]2[C@@H]3O)O[C@H]4n2cnc3c(=O)[nH]cnc32)c(=O)[nH]1 | Active |
| Nc1ccn([C@@H]2O[C@@H]3COP(=O)(O)O[C@@H]4[C@H](O)[C@@H](COP(=O)(O)O[C@@H]2[C@@H]3O)O[C@H]4n2cnc3c(=O)[nH]cnc32)c(=O)n1 | Active |
| O=c1[nH]cnc2c1ncn2[C@@H]1O[C@@H]2COP(=O)(O)O[C@@H]3[C@H](O)[C@@H](COP(=O)(O)O[C@H]2[C@H]1O)O[C@H]3n1cnc2c(=O)[nH]cnc21 | Active |
| O=c1[nH]cnc2c1ncn2[C@@H]1O[C@@H]2COP(=O)(O)O[C@@H]3[C@H](O)[C@@H](COP(=O)(O)O[C@@H]1[C@@H]2O)O[C@H]3n1cnc2c(=O)[nH]cnc21 | Active |
| Nc1ncnc2c1ncn2[C@@H]1O[C@@H]2COP(=O)(O)O[C@H]3[C@@H](O)[C@H](n4cnc5c(O)ncnc54)O[C@@H]3COP(=O)(O)O[C@@H]1[C@@H]2O | Active |

Test system: not listed separately
Assay: Stability of compound in presence of 20% FBS
Conditions: not given
Procedure, shortened: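 CDN at 0.1 µg/µL was incubated at 37 °C in 20% FBS with 20 mM PBS pH 7.4 and 5 mM MgCl2, against a water control. Aliquots taken at various time points were quenched with EDTA pH 8.0 and centrifuged. They were analysed by HPLC with UV at 254 nm, using 10 mM TEAA/MeCN mobile phase at 25 °C.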

| Compound | Stability |
| --- | --- |
| Nc1ncnc2c1ncn2[C@@H]1O[C@@H]2COP(=O)(O)O[C@H]3[C@@H](O)[C@H](n4cnc5c(O)ncnc54)O[C@@H]3COP(=O)(O)O[C@H]2[C@H]1O | Stable |
